Test results: the RNAGym collection of RNA variant scans (doi:10.1038/s41586-018-0170-7)

B1: tRNA (parent)
chain: GUUCCGUUGGCGUAAUGGUAACGCGUCUCCCUCCUAAGGAGAAGACUGCGGGUUCGAGUCCCGUACGGAACG

Variants of: B1
Assay: yeast fitness, log relative to wild type (ln ratio); higher = fitter; tRNA-Arg(CCU), competitive growth, 37 C, 1 M NaCl
Method in brief: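 Genotype fitness is expressed as the natural log of its generations over those of the wild type. Each pool of the tRNA-Arg(CCU) variant library, carried on a HIS3 centromeric plasmid in BY4742 lacking the chromosomal gene, came from one of two independent transformations and grew 4 generations in SC-HIS at 30 °C before ~6.5 generations (~26.5 h) in SC-HIS 1M NaCl at 37 °C. Generation numbers used OD-scaled log2 output/input frequencies from 125 bp paired-end Illumina sequencing, combined across replicates by inverse-variance weighting.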

| Variant | yeast fitness (ln) |
| --- | --- |
| AUUCCUUUGGCGUAAUGGUAACGCGUUUCCCUCCUAAGGAGAAGAUUGCGGGUUCGAGUCCCGUAUGGGGUG | -0.388 |
| GGUCCGUUGGCGUAAUGGUAACGCGUCUCCCUCCUAAGGAGACGACUGCGGGUUCGAGUCCCGUACGGAUUG | -0.0697 |
| ACUCCAUUGGCGUAAUGGUAACGCGUUUCCCUCCUAAGGAGAAGACUGCGGGUUCGAGUCCCGUAUGGAGCG | -0.128 |
| GGUCCGUUGGCGUAAUGGUAACGCGUUUCCCUCCUAAGGAGACGAUUGCGGGUUCGAGUCCCGUAAGGGUUG | -0.498 |
| GUUCCUUUGGCGUAAUGGUAACGCGUCUCCCUCCUAAGGAGAAGAUUGCGGGUUCGAGUCCCGUACGGAUCG | -0.161 |
| ACUCCUUUGGCGUAAUGGUAACGCGUUUCCCUCCUAAGGAGAAGAUUGCGGGUUCGAGUCCCGUACGGAGCG | -0.129 |
| GUUCCAUUGGCGUAAUGGUAACGCGUUUCCCUCCUAAGGAGACGAUUGCGGGUUCGAGUCCCGUAAGGAGUG | -0.296 |
| AGUCCUUUGGCGUAAUGGUAACGCGUUUCCCUCCUAAGGAGAAGAUUGCGGGUUCGAGUCCCGUAAGGGGUG | -0.417 |
| AGUCCAUUGGCGUAAUGGUAACGCGUCUCCCUCCUAAGGAGAAGACUGCGGGUUCGAGUCCCGUAUGGGUUG | -0.33 |
| GCUCCUUUGGCGUAAUGGUAACGCGUUUCCCUCCUAAGGAGAAGACUGCGGGUUCGAGUCCCGUAUGGGGCG | -0.277 |
| GCUCCUUUGGCGUAAUGGUAACGCGUUUCCCUCCUAAGGAGAAGACUGCGGGUUCGAGUCCCGUAUGGGGUG | -0.288 |
| GUUCCAUUGGCGUAAUGGUAACGCGUUUCCCUCCUAAGGAGACGACUGCGGGUUCGAGUCCCGUAAGGAGUG | -0.325 |
| GGUCCGUUGGCGUAAUGGUAACGCGUUUCCCUCCUAAGGAGAAGAUUGCGGGUUCGAGUCCCGUAUGGAGCG | -0.117 |
| GCUCCGUUGGCGUAAUGGUAACGCGUUUCCCUCCUAAGGAGAAGACUGCGGGUUCGAGUCCCGUACGGAACG | -0.0171 |
| GCUCCGUUGGCGUAAUGGUAACGCGUCUCCCUCCUAAGGAGACGACUGCGGGUUCGAGUCCCGUAUGGGGCG | -0.169 |
| GGUCCUUUGGCGUAAUGGUAACGCGUCUCCCUCCUAAGGAGACGAUUGCGGGUUCGAGUCCCGUAUGGAACG | -0.191 |
| GGUCCAUUGGCGUAAUGGUAACGCGUCUCCCUCCUAAGGAGAAGAUUGCGGGUUCGAGUCCCGUACGGGGUG | -0.154 |
| ACUCCAUUGGCGUAAUGGUAACGCGUCUCCCUCCUAAGGAGAAGAUUGCGGGUUCGAGUCCCGUACGGGUUG | -0.0787 |
| GGUCCUUUGGCGUAAUGGUAACGCGUCUCCCUCCUAAGGAGACGAUUGCGGGUUCGAGUCCCGUAAGGAUUG | -0.135 |

| Variant | yeast fitness (ln) |
| --- | --- |
| GGUCCUUUGGCGUAAUGGUAACGCGUUUCCCUCCUAAGGAGACGAUUGCGGGUUCGAGUCCCGUAAGGAGUG | -0.197 |
| AGUCCUUUGGCGUAAUGGUAACGCGUUUCCCUCCUAAGGAGAAGACUGCGGGUUCGAGUCCCGUACGGGGUG | -0.448 |
| ACUCCGUUGGCGUAAUGGUAACGCGUCUCCCUCCUAAGGAGAAGACUGCGGGUUCGAGUCCCGUAUGGAAUG | -0.189 |
| GUUCCGUUGGCGUAAUGGUAACGCGUCUCCCUCCUAAGGAGAAGAUUGCGGGUUCGAGUCCCGUAAGGAGCG | -0.0456 |
| GGUCCAUUGGCGUAAUGGUAACGCGUUUCCCUCCUAAGGAGACGAUUGCGGGUUCGAGUCCCGUACGGGGUG | -0.297 |
| AUUCCAUUGGCGUAAUGGUAACGCGUUUCCCUCCUAAGGAGAAGACUGCGGGUUCGAGUCCCGUAUGGGGCG | -0.386 |
| GGUCCAUUGGCGUAAUGGUAACGCGUUUCCCUCCUAAGGAGAAGAUUGCGGGUUCGAGUCCCGUAUGGGACG | -0.215 |
| AGUCCGUUGGCGUAAUGGUAACGCGUUUCCCUCCUAAGGAGAAGAUUGCGGGUUCGAGUCCCGUAAGGAGUG | -0.203 |
| GGUCCAUUGGCGUAAUGGUAACGCGUUUCCCUCCUAAGGAGACGAUUGCGGGUUCGAGUCCCGUAUGGGGUG | -0.289 |
| ACUCCAUUGGCGUAAUGGUAACGCGUUUCCCUCCUAAGGAGAAGACUGCGGGUUCGAGUCCCGUAUGGGUCG | -0.0942 |
| GUUCCAUUGGCGUAAUGGUAACGCGUCUCCCUCCUAAGGAGAAGACUGCGGGUUCGAGUCCCGUACGGGUUG | -0.315 |
| GGUCCGUUGGCGUAAUGGUAACGCGUCUCCCUCCUAAGGAGACGACUGCGGGUUCGAGUCCCGUAUGGAAUG | -0.343 |
| GUUCCAUUGGCGUAAUGGUAACGCGUCUCCCUCCUAAGGAGACGACUGCGGGUUCGAGUCCCGUAUGGGAUG | -0.51 |
| AGUCCAUUGGCGUAAUGGUAACGCGUCUCCCUCCUAAGGAGAAGAUUGCGGGUUCGAGUCCCGUACGGGAUG | -0.193 |
| GCUCCAUUGGCGUAAUGGUAACGCGUCUCCCUCCUAAGGAGAAGACUGCGGGUUCGAGUCCCGUAUGGAUUG | -0.172 |
| GGUCCAUUGGCGUAAUGGUAACGCGUCUCCCUCCUAAGGAGACGAUUGCGGGUUCGAGUCCCGUAUGGAGCG | -0.205 |
| GGUCCUUUGGCGUAAUGGUAACGCGUCUCCCUCCUAAGGAGAAGAUUGCGGGUUCGAGUCCCGUACGGAACG | -0.0208 |
| GCUCCAUUGGCGUAAUGGUAACGCGUUUCCCUCCUAAGGAGAAGACUGCGGGUUCGAGUCCCGUACGGGAUG | -0.0988 |
